The values that follow come from ChEMBL document CHEMBL1135679, “Potent delta-opioid receptor agonists containing the Dmt-Tic pharmacophore” (J Med Chem, 2002).

By IC50 is commonly meant the concentration at which inhibition is half-maximal. Usually Ki stands for a measure of affinity in units of concentration, obtained from inhibition or displacement.

Square brackets hold non-standard residues; d marks the D form. Peptide text beside a SMILES is read from it. Dmt = Cc1cc(O)cc(C)c1C[C@H](N)C(=O)O; Tic = O=C(O)[C@@H]1Cc2ccccc2CN1

The target of assay [1] is Mu-type opioid receptor (Cavia porcellus, UniProt P97266). Nature of the assay: In vitro inhibitory activity against electrically evoked contractions of guinea pig ileum (GPI). The assay is classed as functional, tissue-based. The method, boiled down: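 Isolated tissue bioassay. IC50 read from concentration–response curves of agonist inhibition. Mean ± SE of at least five fresh tissue samples, with an internal standard peptide run for each tissue.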
Sequence of Mu-type opioid receptor (Cavia porcellus, UniProt P97266) (P97266 whole entry): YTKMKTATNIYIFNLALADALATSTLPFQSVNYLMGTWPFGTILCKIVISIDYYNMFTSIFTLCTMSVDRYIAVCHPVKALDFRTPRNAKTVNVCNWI

Assay [2] in a line: Relative binding to mu and delta opioid receptors (ratio of Ki).
For assay [3], the target named is Delta-type opioid receptor (Mus musculus) (UniProt P32300). As to conditions: Vas deferens.
Sequence of Delta-type opioid receptor (Mus musculus) (P32300 whole entry): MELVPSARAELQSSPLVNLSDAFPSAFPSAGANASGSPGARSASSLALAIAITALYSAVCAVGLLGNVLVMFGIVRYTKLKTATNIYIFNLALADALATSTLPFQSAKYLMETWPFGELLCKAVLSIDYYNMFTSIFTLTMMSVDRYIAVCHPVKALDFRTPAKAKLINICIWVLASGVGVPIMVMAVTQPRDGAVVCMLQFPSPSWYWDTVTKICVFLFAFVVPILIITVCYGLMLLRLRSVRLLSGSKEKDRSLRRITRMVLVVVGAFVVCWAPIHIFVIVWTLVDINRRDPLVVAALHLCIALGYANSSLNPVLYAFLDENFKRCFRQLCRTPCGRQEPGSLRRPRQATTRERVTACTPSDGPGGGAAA
Assay [4] has as its target Delta-type opioid receptor (Rattus norvegicus, UniProt P33533). Nature of the assay: Inhibition of [3H]DPDPE binding to Opioid receptor delta 1 of rat brain P2 synaptosomes. The assay is classed as subcellular. The method, boiled down: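 Rat brain P2 synaptosomes, pretreated 60 min at room temperature in 0.1 M NaCl, 0.4 mM GDP, 50 mM HEPES pH 7.5 and 50 µg/mL trypsin inhibitor, then washed and frozen at -80 °C. Competition against [3H]DPDPE for 2 h at room temperature. Nonspecific binding defined with 2 µM unlabelled peptide. Filtered on GF/C and counted. Five to eight doses in duplicate, 3–5 independent preparations, mean ± SE. Ki via Cheng–Prusoff.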

The target of assay [5] is Mu-type opioid receptor (Rattus norvegicus, UniProt P33535). Nature of the assay: Inhibition of [3H]DAGO binding to Opioid receptor mu 1 of rat brain P2 synaptosomes. The assay is classed as subcellular. The method, boiled down: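 Competition binding on rat brain P2 synaptosomes. Synaptosomes were preincubated 60 min at room temperature in 0.1 M NaCl, 0.4 mM GDP, 50 mM HEPES pH 7.5 and 50 µg/mL soybean trypsin inhibitor to strip endogenous opioids, then washed, stored at -80 °C, and labelled with [3H]DAGO. Incubation ran 2 h at room temperature to equilibrium. Nonspecific binding was set with 2 µM unlabelled peptide. Bound ligand was collected by GF/C filtration and counted. Five to eight doses in duplicate, 3–5 repetitions on separate preparations, mean ± SE. Ki by Cheng–Prusoff.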
Sequence of Mu-type opioid receptor (Rattus norvegicus, UniProt P33535) (P33535 whole entry): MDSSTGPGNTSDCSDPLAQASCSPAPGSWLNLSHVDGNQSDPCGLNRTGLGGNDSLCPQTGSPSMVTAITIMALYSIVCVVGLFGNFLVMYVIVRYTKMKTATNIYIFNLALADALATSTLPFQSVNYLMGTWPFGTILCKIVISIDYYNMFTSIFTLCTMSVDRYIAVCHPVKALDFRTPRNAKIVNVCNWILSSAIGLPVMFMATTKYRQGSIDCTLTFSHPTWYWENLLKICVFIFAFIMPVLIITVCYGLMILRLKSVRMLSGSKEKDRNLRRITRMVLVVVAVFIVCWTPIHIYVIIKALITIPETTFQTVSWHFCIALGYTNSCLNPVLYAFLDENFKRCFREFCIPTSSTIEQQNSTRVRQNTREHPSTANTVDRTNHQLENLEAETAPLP

For assay [6], the target named is Delta-type opioid receptor (Mus musculus, UniProt P32300). Nature of the assay: In vitro inhibitory activity against electrically evoked contractions of in mouse vas deferens (MVD). The assay is classed as functional, tissue-based.
Sequence of Delta-type opioid receptor (Mus musculus, UniProt P32300) (P32300 whole entry): as the sequence (P32300 whole entry) above
Assay [7] has as its target Delta-type opioid receptor (Mus musculus) (UniProt P32300). Nature of the assay: In vitro inhibitory activity against electrically evoked contractions of the mouse vas deferens (MVD). The assay is classed as functional, tissue-based.

Sequence of Delta-type opioid receptor (Rattus norvegicus, UniProt P33533) (P33533 whole entry): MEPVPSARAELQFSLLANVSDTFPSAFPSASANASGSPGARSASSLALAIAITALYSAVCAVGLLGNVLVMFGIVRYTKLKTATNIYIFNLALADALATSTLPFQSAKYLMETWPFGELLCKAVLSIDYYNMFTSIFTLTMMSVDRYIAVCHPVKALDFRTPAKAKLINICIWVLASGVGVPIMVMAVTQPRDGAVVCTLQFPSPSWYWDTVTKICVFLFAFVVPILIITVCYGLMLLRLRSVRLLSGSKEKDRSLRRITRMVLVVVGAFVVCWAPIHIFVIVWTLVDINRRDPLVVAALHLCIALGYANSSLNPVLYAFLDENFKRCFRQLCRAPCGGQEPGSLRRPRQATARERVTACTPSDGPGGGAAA

As to `Cc1cc(O)cc(C)c1C[C@H](N)C(=O)N1Cc2ccccc2C[C@H]1C(=O)NCCc1nc2ccccc2[nH]1`, the IC50 against Mu-type opioid receptor [1] worked out at 108 nM. Besides, in assay [2], the Selectivity came out at 82. Besides, the Ke in assay [3] was determined as 4.78 nM.
`Cc1cc(O)cc(C)c1C[C@H](N)C(=O)N1Cc2ccccc2C[C@H]1C(=O)N[C@@H](C)c1nc2ccccc2[nH]1` came in with a 50% inhibitory concentration (IC50) against Mu-type opioid receptor [1] of 71.7 nM. Also, the Ki in assay [4] came out at 0.063 nM; on Mu-type opioid receptor [5], 0.411 nM. Also, the Selectivity in assay [2] is 6.5.
As to `Cc1cc(O)cc(C)c1C[C@H](N)C(=O)N1Cc2ccccc2C[C@H]1C(=O)NCc1nc2ccccc2[nH]1`, the IC50 was 40.7 nM against Mu-type opioid receptor [1] and 0.035 nM in assay [6].
As for `Cc1cc(O)cc(C)c1C[C@H](N)C(=O)N1Cc2ccccc2C[C@H]1C(=O)N[C@@H](C)C(N)=O` (H-[Dmt]-[Tic]-Ala-NH2), the Selectivity in assay [2] was 195. Moreover, in assay [3], the Ke is 10 nM.
For the molecule `CC(C)[C@H](NC(=O)[C@H](CC(=O)O)NC(=O)[C@H](Cc1ccccc1)NC(=O)[C@H](C)NC(=O)[C@@H](N)Cc1ccc(O)cc1)C(=O)N[C@H](C(=O)NCC(=O)O)C(C)C`, the figures for the IC50 (against Mu-type opioid receptor [1]; in assay [6]) were more than 1200 nM and 0.3 nM, respectively. In addition, the Ki came to 0.24 nM in assay [4] and 272 nM at Mu-type opioid receptor [5]. Further, in assay [2], the Selectivity was determined as 1140.
The molecule `Cc1cc(O)cc(C)c1C[C@H](N)C(=O)N1Cc2ccccc2C[C@H]1C(=O)N[C@@H](CC(=O)O)C(N)=O` (H-[Dmt]-[Tic]-Asp-NH2) yielded a concentration for half-maximal inhibition (IC50) at Mu-type opioid receptor [1] of more than 10000 nM. Further, the Ki in assay [4] was 0.289 nM; on Mu-type opioid receptor [5], 2560 nM. This molecule had a Ke in assay [7] of 7.58 nM. For the same molecule, the Selectivity in assay [2] stood at 8880.
In the case of `Cc1cc(O)cc(C)c1C[C@H](N)C(=O)N1Cc2ccccc2C[C@H]1C(=O)N[C@@H](Cc1nc2ccccc2[nH]1)C(=O)O`, the IC50 at Mu-type opioid receptor [1] was determined as 1560 nM; in assay [6] it was 0.015 nM. Moreover, the Ki in assay [4] is 0.042 nM; on Mu-type opioid receptor [5], 21.7 nM. Also, the Selectivity in assay [2] amounted to 516.
As for `Cc1cc(O)cc(C)c1C[C@H](N)C(=O)N1Cc2ccccc2C[C@H]1C(=O)N[C@H](C)C(N)=O` (H-[Dmt]-[Tic]-[dA]-NH2), on Mu-type opioid receptor [1], the IC50 is more than 10000 nM. Moreover, the Ki in assay [4] turned out to be 0.301 nM; at Mu-type opioid receptor [5], 47.5 nM. For the same molecule, the Selectivity in assay [2] was found to be 158. This molecule also registered a Ke in assay [3] of 25.1 nM.
In the case of `C[C@@H](NC(=O)[C@@H](N)Cc1ccc(O)cc1)C(=O)N[C@@H](Cc1ccccc1)C(=O)NCC(=O)N[C@@H](Cc1ccc(O)cc1)C(=O)N1CCC[C@H]1C(=O)N[C@@H](CO)C(N)=O` [DERMORPHIN], it took 1.21 nM to reach half-maximal inhibition at Mu-type opioid receptor [1] (IC50). At Mu-type opioid receptor [5], this molecule returned a Ki of 1.22 nM.
`Cc1cc(O)cc(C)c1C[C@H](N)C(=O)N1Cc2ccccc2C[C@H]1C(=O)N[C@@H](CC(N)=O)C(=O)O` (H-[Dmt]-[Tic]-Asn-OH) displayed an IC50 at Mu-type opioid receptor [1] of more than 10000 nM. The values for the inhibition constant (Ki) (in assay [4]; on Mu-type opioid receptor [5]) were 1.1 nM and 80.3 nM, respectively. Moreover, the Selectivity in assay [2] was found to be 73. The same molecule gave a Ke in assay [3] of 5.88 nM.
With `Cc1cc(O)cc(C)c1C[C@H](N)C(=O)N1Cc2ccccc2C[C@H]1C(=O)N[C@@H](CC(=O)O)c1nc2ccccc2[nH]1`, the Selectivity in assay [2] is 122.
On to `Cc1cc(O)cc(C)c1C[C@H](N)C(=O)N1Cc2ccccc2C[C@H]1C(=O)N[C@H](C)c1nc2ccccc2[nH]1`, for which the IC50 at Mu-type opioid receptor [1] was found to be 6.36 nM; in assay [6], 0.026 nM. Moreover, the figures for the Ki (in assay [4]; at Mu-type opioid receptor [5]) were 0.047 nM and 0.233 nM, respectively. Besides, in assay [2], the Selectivity amounted to 5.
